# Measured values pooled from the literature.
# Each line is one published result; the experiments were not run side by side.
# Cell line: MDA-MB-231
# Observed: cell growth or viability
Compound,assay,conditions,IC50
O=C(Nc1ccc(Cl)cc1)Nc1ccc(Oc2nc3ccccc3n3cnnc23)cc1,MTT,24 h,> 68 µM
Cc1cc(NS(=O)(=O)c2ccc(NC(=O)/C(C#N)=C/c3ccncc3)cc2)no1,MTT,48 h,116 µM
COc1cccc(NC(=S)N/N=C/c2cccc3cc4ccccc4nc23)c1,MTT,48 h,> 50 µM
C=CC(C)(C)c1[nH]cnc1/C=C1/NC(=O)[C@H](C(C)C)NC1=O,SRB,,> 15 µM
O=c1[nH]cc(F)c(=O)[nH]1,MTT,48 h,12.2 µM
COc1ccc(C(=O)N/N=C/c2cn(S(=O)(=O)c3ccc(C)cc3)c3ccccc23)cc1,MTT,48 h,34.4 µM
C[C@H]1[C@H](C)CC[C@]2(C)CC[C@]3(C)C(=CC(=O)[C@@H]4[C@@]5(C)CC[C@@H](O)[C@](C)(C(=O)NCc6cn(-c7ccc(Cl)cc7)nn6)[C@@H]5CC[C@]43C)[C@H]12,MTT,24 h,106 µM
Cc1ccc(S(=O)(=O)n2cc(/C=N/NC(=O)c3ccccc3Br)c3ccccc32)cc1,MTT,48 h,29.4 µM
COc1ccc(-n2cc(CNC(=O)[C@@]3(C)[C@H](O)CC[C@@]4(C)[C@H]3CC[C@]3(C)[C@@H]4C(=O)C=C4[C@@H]5[C@@H](C)[C@H](C)CC[C@]5(C)CC[C@]43C)nn2)cc1,MTT,24 h,76.6 µM
Cc1ccc(S(=O)(=O)n2cc(/C=N/NC(=O)c3ccccc3)c3ccccc32)cc1,MTT,48 h,24.1 µM
CC(C)[C@@H]1NC(=O)[C@H](Cc2c[nH]cn2)NC1=O,SRB,,> 15 µM
Fc1ccc(NC(=S)N/N=C/c2cccc3cc4ccccc4nc23)cc1,MTT,48 h,> 50 µM
CC(C)(C)c1cnc(CSc2cnc(NC(=O)C3CCN(C(=O)CCCCCCCN4Cc5cc6c(cc5C4)C(=O)N(C4CCC(=O)NC4=O)C6=O)CC3)s2)o1 (stereo not drawn),MTT,,0.0796 µM
Cc1ccc(C(C)C)c(OC2=C(Cl)C(=O)c3ccccc3C2=O)c1,MTT,24 h,60 µg/mL
Cc1ccc(S(=O)(=O)n2cc(/C=N/NC(=O)c3ccc(Br)cc3)c3ccccc32)cc1,MTT,48 h,22.4 µM
C[C@H]1[C@H](C)CC[C@]2(C)CC[C@]3(C)C(=CC(=O)[C@@H]4[C@@]5(C)CC[C@@H](O)[C@](C)(C(=O)NCc6cn(-c7cccc(C(F)(F)F)c7)nn6)[C@@H]5CC[C@]43C)[C@H]12,MTT,24 h,70.4 µM
COc1ccccc1/C=N/N=C1\C(=O)Nc2ccccc21,MTT,24 h,41.2 µg/mL
Nc1ccn([C@@H]2O[C@H](CO)[C@@H](O)C2(F)F)c(=O)n1,MTT,48 h,4.07 µg/mL
